# Experimental data of several laboratories.
# Protocols differ between the studies behind these lines.
# Target: Delta-type opioid receptor (OPRD1, Homo sapiens, UniProt P41143)
Structure (SMILES),assay,test system,setting,endpoint,result
CC1(C)SSC(C)(C)[C@@H](NC(=O)[C@@H](N)Cc2ccc(O)cc2)C(=O)NCC(=O)N[C@@H](Cc2ccccc2)C(=O)N2CCN(CC2)C(=O)[C@H](Cc2ccccc2)NC(=O)CNC(=O)[C@@H]1NC(=O)[C@@H](N)Cc1ccc(O)cc1,"cAMP, agonist, luciferase",HEK293,,Emax,206%
COCc1c(-c2cc3cc(C)cc(OC)c3s2)c2c(N)ncnn2c1CN1CCNC(=O)C1,"ligand displacement, radioligand",,10 µM,inhibition,16%
Nc1ncc(-c2nc(N3CCOCC3)nc(N3CCOCC3)n2)c(C(F)F)n1,"cell-free assay, radioligand",,10 µM,remaining signal,103%
c1ccc(C(NCCNC(c2ccccc2)c2ccccc2)c2ccccc2)cc1,ligand displacement,,10 µM,inhibition,81%
Cc1cc(Nc2nccc(C)n2)cc(-c2cnc([C@@]3(O)CC[C@H](C(=O)O)C(C)(C)C3)s2)c1,ligand displacement,,10 µM,inhibition,12.8%
Clc1ccc2c(C3CCN(CCc4c[nH]c5ccccc45)CC3)c[nH]c2c1,"ligand displacement, radioligand",,10 µM,inhibition,35%
CC[C@@H]1CN2CC[C@@]3(O)C(=Nc4cccc(-c5ccoc5)c43)[C@@H]2C[C@@H]1/C(=C\OC)C(=O)OC,"β-arrestin recruitment, agonist",,,Emax,> 100%
CCN(CC)CCCC[C@H](NC(=O)[C@H](CC(C)C)NC(=O)[C@H](C)NC(=O)[C@H](Cc1ccccc1)NC(=O)c1ccc(C(C)(C)C)cc1)C(=O)N[C@@H](CO)C(=O)OC,"ligand displacement, radioligand",,10 µM,remaining binding,71.4%
O=C(c1ccc(F)cc1)N1CC(COc2ccc(Br)cc2)(C(=O)O)C1,cell-free assay,,10 µM,inhibition,-5.22%
CC[C@@H]1CN2CC[C@@]3(O)C(=Nc4cccc(-c5ccccc5)c43)[C@@H]2C[C@@H]1/C(=C\OC)C(=O)OC,"β-arrestin recruitment, agonist",,,Emax,> 100%
CC(C)N1CCC[C@H]1CNC(=O)c1cn(C2CCCC2)c(=O)c2c1c1ccccc1n2C,"ligand displacement, radioligand",,10 µM,inhibition,6%
C[C@H](C(=O)N[C@H]1COc2ccccc2[C@@H]1S(C)(=O)=O)c1ccc(F)cc1,ligand displacement,,10 µM,inhibition,1%
